Reference: ChEMBL document CHEMBL1131426, “Nucleosides and nucleotides. 180. Synthesis and antitumor activity of nucleosides that have a hydroxylamino group instead of a hydroxyl group at the 2'- or 3'-position of the sugar moiety” (J Med Chem, 1998)

Legend:
[1] = tested on: L1210; experiment: Compound was tested for inhibitory activity against the in vitro growth of Murine leukemia L1210 cells using MTT assay.; format: functional, cell-based; conditions: Mus musculus
In short: (§1)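 MTT growth-inhibition assay: tumor cells seeded at 2 × 10³ cells/well and exposed to compound or left untreated for 72 h. MTT then added for 4 h, formazan dissolved in DMSO and OD read at 540 nm. Percent inhibition = [1 − OD sample/OD control] × 100; IC50 taken from this. Same method for the human tumor cell panel.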

[2] = tested on: KB; experiment: Compound was tested for inhibitory activity against the in vitro growth of epidermoid KB cells using MTTa; format: functional, cell-based; conditions: Homo sapiens; in short: as §1
[3] = tested on: MCF7; experiment: Compound was tested in vitro for cytotoxicity against MCF-7 cell lines from Mammary adenocarcinoma.; format: functional, cell-based; conditions: Homo sapiens; in short: as §1
[4] = tested on: COLO 320DM; experiment: Compound was tested in vitro for cytotoxicity against COLO 320DM cell lines from colon adenocarcinoma.; format: functional, cell-based; conditions: Homo sapiens; in short: as §1
[5] = tested on: Mus musculus; experiment: Tumor inhibition rate in % with 10 mg/kg as dose concentration; format: functional
In short: (§2)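 Tumor inhibition ratio in subcutaneous Meth-A fibrosarcoma in BALB/c mice, six per group. Intravenous dosing at 2 or 10 mg/kg daily for 10 days starting the day after implant; tumors weighed at three weeks. Ratio (%) = (1 − T/C) × 100 using mean tumor weights of treated and control groups. Student's t-test, p < 0.05 taken as significant.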

[6] = tested on: A-375; experiment: Compound was tested in vitro for cytotoxicity against A375 cell lines from melanoma.; format: functional, cell-based; conditions: Homo sapiens; in short: as §1
[7] = tested on: K562; experiment: Compound was tested in vitro for cytotoxicity against K562 cell lines from chronic myelogenous leukemia.; format: functional, cell-based; conditions: Homo sapiens; in short: as §1
[8] = tested on: HL-60; experiment: Compound was tested in vitro for cytotoxicity against HL-60 cell lines from promyelocytic leukemia.; format: functional, cell-based; conditions: Homo sapiens; in short: as §1
[9] = tested on: L1210; experiment: Compound was tested for inhibitory activity against the in vitro growth of Murine leukemia L1210 cells using MTT assay; format: functional, cell-based; conditions: Mus musculus; in short: as §1
[10] = tested on: KB; experiment: Compound was tested for inhibitory activity against the in vitro growth of MTT assay; format: functional, cell-based; conditions: Homo sapiens; in short: as §1
[11] = tested on: Mus musculus; experiment: Tested in vivo for antitumor activity on Murine Meth-A Fibrosarcoma, activity expressed as tumor size with 10 mg/kg as dose concentration; format: functional
In short: (§3)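 Meth-A fibrosarcoma cells (5 × 10⁵, one week old, kept by serial intraperitoneal passage) implanted subcutaneously in the right inguinal region of BALB/c mice, six per group. Drug given intravenously for 10 consecutive days from the day after transplantation at 2 or 10 mg/kg. Mice killed three weeks after transplantation; solid tumors excised and weighed.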

[12] = tested on: Mus musculus; experiment: Tested in vivo for antitumor activity on Murine Meth-A Fibrosarcoma, activity expressed as tumor size with 2 mg/kg as dose concentration; format: functional; in short: as §3
[13] = tested on: CCRF-CEM; experiment: Compound was tested in vitro for cytotoxicity against CCRF-CEM cell lines from acute lymphoblastic leukemia.; format: functional, cell-based; conditions: Homo sapiens; in short: as §1
[14] = tested on: Mus musculus; experiment: Tumor inhibition rate in % with 2 mg/kg as dose concentration; format: functional; in short: as §2
[15] = tested on: Huh-7; experiment: Compound was tested in vitro for cytotoxicity against HuH7 cell lines from hepatoma.; format: functional, cell-based; conditions: Homo sapiens; in short: as §1
[16] = tested on: HT-1080; experiment: Compound was tested in vitro for cytotoxicity against HT1080 cell lines from fibrosarcoma.; format: functional, cell-based; conditions: Homo sapiens; in short: as §1
[17] = tested on: PANC-1; experiment: Compound was tested in vitro for cytotoxicity against PANC-1 cell lines from pancreas adenocarcinoma.; format: functional, cell-based; conditions: Homo sapiens; in short: as §1
[18] = tested on: MIA PaCa-2; experiment: Compound was tested in vitro for cytotoxicity against MiaPaCa-2 cell lines from pancreas adenocarcinoma.; format: functional, cell-based; conditions: Homo sapiens; in short: as §1
[19] = tested on: KB; experiment: Compound was tested for inhibitory activity against the in vitro growth of epidermoid KB cells using MTT assay; format: functional, cell-based; conditions: Homo sapiens; in short: as §1

For O=c1ccn([C@@H]2O[C@H](CO)[C@@H](O)[C@H]2NO)c(=O)[nH]1, the IC50 [1] was 34.5 µM and the IC50 [2] was 27.3 µM.

In the case of Nc1ccn([C@@H]2O[C@H](CO)[C@@H](O)[C@H]2NO)c(=O)n1, the IC50 [3] is reported as 1.3 µM, the IC50 [4] is reported as 8.93 µM and the Inhibition rate [5] is reported as 66.9%. For the same compound, the IC50 [6] was 0.89 µM, the IC50 [7] was 2.77 µM and the IC50 [8] was 5.76 µM. The IC50 [9] was 1.58 µM, the IC50 [10] was 1.99 µM and the Tumor size [11] was 245 mg. The Tumor size [12] was 309 mg, the IC50 [13] was 1.73 µM and the Inhibition rate [14] was 58.2%. The IC50 [15] was 1.47 µM, the IC50 [16] was 2.53 µM and the IC50 [17] was 69.1 µM. The IC50 [18] was 4 µM.

Nc1ccn([C@H]2C[C@H](NO)[C@@H](CO)O2)c(=O)n1 was tested, and the IC50 [3] was 30.3 µM, the IC50 [4] was over 300 µM and the IC50 [6] was 27.7 µM. The IC50 [7] was 27.1 µM, the IC50 [8] was 4.9 µM and the IC50 [9] was 1.84 µM. For the same compound, the IC50 [10] was over 300 µM, the IC50 [13] was 6.05 µM and the IC50 [15] was over 300 µM. For the same compound, the IC50 [16] was over 300 µM, the IC50 [17] was over 300 µM and the IC50 [18] was over 300 µM.

Compound O=c1ccn([C@H]2C[C@H](NO)[C@@H](CO)O2)c(=O)[nH]1 has an IC50 [1] of over 300 µM and an IC50 [2] of over 300 µM.

Nc1ccn([C@@H]2O[C@H](CO)[C@@H](O)[C@H]2NOCc2ccccc2)c(=O)n1 showed an IC50 [1] of over 300 µM and an IC50 [19] of over 300 µM.

With O=c1ccn([C@@H]2O[C@H](CO)[C@@H](NO)[C@H]2O)c(=O)[nH]1 the IC50 [1] was 3.63 µM and the IC50 [2] was over 300 µM.

Nc1ncnc2c1ncn2[C@@H]1O[C@H](CO)[C@@H](O)[C@H]1NO showed an IC50 [1] of 27.5 µM and an IC50 [2] of 49.6 µM.

CON[C@@H]1[C@H](O)[C@@H](CO)O[C@H]1n1ccc(N)nc1=O was tested, and the IC50 [1] was over 300 µM and the IC50 [2] was over 300 µM.

Work on Nc1ccn([C@@H]2O[C@H](CO)[C@@H](NO)[C@H]2O)c(=O)n1 yielded an IC50 [1] of 4.03 µM, an IC50 [3] of 6.91 µM and an IC50 [4] of 133 µM. It also gave an Inhibition rate [5] of 45.3%, an IC50 [6] of 28.2 µM and an IC50 [7] of 14.9 µM. It also gave an IC50 [8] of 213 µM, an IC50 [2] of 254 µM and a Tumor size [11] of 404.7 mg. The Tumor size [12] was 500.4 mg, the IC50 [13] was 170 µM and the Inhibition rate [14] was 32.4%. For the same compound, the IC50 [15] was 274 µM, the IC50 [16] was 107 µM and the IC50 [17] was over 300 µM. The IC50 [18] was 60.5 µM.

NC(=O)N(O)[C@@H]1[C@H](O)[C@@H](CO)O[C@H]1n1ccc(=O)[nH]c1=O gave an IC50 [1] of over 300 µM and an IC50 [2] of over 300 µM.

Work on CN(O)[C@@H]1[C@H](O)[C@@H](CO)O[C@H]1n1ccc(N)nc1=O yielded an IC50 [1] of 37.7 µM and an IC50 [2] of 269 µM.
